Source: PubChem BioAssay (several laboratories)
An excerpt weighted towards active compounds, which were near 0.74% of everything screened.
RGS8-Gao reg: regulators of human RGS8-Galphao interaction; multiplexed bead flow cytometry, RGS8-Galphao binding; actives lie on both sides; response (percent of control binding), % at 10 µM; P09471; hit rate 0.34% among 220,000; in the data active means response below about 60% or above about 140%; inactive means in between;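 further: Galphao activated as the GDP aluminium fluoride complex binding bead-coupled RGS8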
Calb biofilm kill: mixture kills Candida albicans biofilm cells. C. albicans biofilm persisters + clotrimazole, fluorescence viability; primary screen in compound mixtures of four per well. inhibition, % at 7.6 µM. hit rate 0.02% among 120,000. AID 1242;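 active means inhibition above 30.3% in the primary screen of four-compound pools, then above 30% when the compound was retested; inconclusive means passed the primary limit but could not be retested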;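 further: compounds exposed to preformed 24 h biofilms for 48 h; 0% = untreated biofilm control and 100% = clotrimazole plus chlorhexidine kill blank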
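System: C. albicans CAF4-2 wild-type biofilms; Medium: RPMI/MOPS medium, pH 7.0; Reagent: Clotrimazole, 50 µg/mL; Times: biofilm formation 24 h, compound exposure 48 h, 37 °C; Detection: 2-h Alamar Blue fluorescence, 535/590 nm excitation/emission; Evaluation: percent inhibition of biofilm viability.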
RGS16-Gao HTS: RGS16-Galphao interaction regulator (human) | O15492+P09471 | bead-based flow cytometry RGS16-Galphao binding, fluorescence; actives lie on both sides | binding response (% of control), % at 10 µM | hit rate 0.38% among 220,000;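 further: Galphao activated by GDP with aluminum fluoride before binding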
Target sequence (O15492 whole entry, looked up): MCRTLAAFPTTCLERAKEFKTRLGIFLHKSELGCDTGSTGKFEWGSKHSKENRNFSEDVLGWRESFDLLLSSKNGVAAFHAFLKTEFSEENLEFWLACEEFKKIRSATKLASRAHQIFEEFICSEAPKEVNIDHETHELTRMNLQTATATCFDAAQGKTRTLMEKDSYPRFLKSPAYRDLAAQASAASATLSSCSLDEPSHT
Target sequence (P09471 whole entry, looked up): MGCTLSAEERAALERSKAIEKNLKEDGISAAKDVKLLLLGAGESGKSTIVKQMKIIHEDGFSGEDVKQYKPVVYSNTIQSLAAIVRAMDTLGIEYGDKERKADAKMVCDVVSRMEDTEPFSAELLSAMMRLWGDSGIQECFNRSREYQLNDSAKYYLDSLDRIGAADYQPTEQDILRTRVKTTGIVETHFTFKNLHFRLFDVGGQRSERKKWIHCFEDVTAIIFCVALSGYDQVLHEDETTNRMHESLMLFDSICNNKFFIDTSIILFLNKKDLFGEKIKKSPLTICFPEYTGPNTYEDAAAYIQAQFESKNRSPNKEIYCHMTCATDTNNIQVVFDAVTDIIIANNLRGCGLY
RGS4-Gao reg: modulates binding of RGS4 to human Galphao. Multiplexed bead flow cytometry; actives lie on both sides. binding response (% of control), % at 10 µM. hit rate 0.33% among 220,000. AID 1415; in the data active means binding response below about 49% or above about 150%; inactive means in between;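 further: fluorescent Galphao activated with aluminum fluoride binding bead-coupled RGS4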
RGS7-Gao reg: modulates binding of RGS7 to human Galphao | P09471 | Multiplexed bead flow cytometry; actives lie on both sides | binding response (% of control), % at 10 µM | hit rate 0.35% among 220,000 | AID 1439; in the data active means binding response below about 49% or above about 150%; inconclusive means no clear call, values can overlap the other calls; inactive means in between;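 further: fluorescent Galphao held in activated GDP-AlF4 state binding bead-coupled RGS7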
RGS-Gao: regulators of human RGS4-Galphao interaction; multiplexed bead flow cytometry, RGS–Galpha-o binding; RGS4–Galpha-o binding response, % at 10 µM; shares compounds with RGS16-Gao HTS; AID 1504; hit rate 99% among 1,600;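 further: fluorescently labeled Galpha-o bound to GDP with aluminium fluoride binding biotinylated RGS beads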
Avidin counter: counter-screen: compounds disrupting biotin binding to avidin beads; shares compounds with RGS16-Gao HTS; streptavidin beads, fluorescein-biotin binding, flow cytometry; inhibition, % at 10 µM; 1,700 tested, under 10 active; AID 1783;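 active means inhibition above 50%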;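 further: median green fluorescence of gated singlet beads compared with DMSO control wells; 0% = DMSO wells and 100% = complete loss of bead fluorescence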
RGS8-Gao single: RGS8-Galphao interaction regulation, single point confirmation. binding response (% of control), % at 10 µM. shares compounds with RGS16-Gao HTS. bead-based flow cytometry RGS8-Galphao binding, fluorescence; actives lie on both sides. hit rate 3% among 1,700; in the data active means binding response below about 72% or above about 130%; inactive means in between;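 further: Galphao activated as GDP AlF4 complex before binding bead RGS8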
RGS7-Gao confirm: confirmation of regulators of human RGS7-Galphao interaction. shares compounds with RGS16-Gao HTS. bead-based flow cytometry RGS7-Galphao binding; actives lie on both sides. response (percent of control binding), % at 10 µM. hit rate 7.8% among 1,700. AID 1837; in the data active means response below about 75% or above about 130%; inactive means in between;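 further: fluorescent Galphao activated with GDP and aluminum fluoride binding bead-coupled RGS7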
RGS16-Gao single: RGS16-Galphao interaction regulation, single point confirmation | shares compounds with RGS16-Gao HTS | bead-based flow cytometry, RGS16-Galphao binding; actives lie on both sides | response (% of control binding), % at 10 µM | hit rate 4% among 1,700 | AID 1838; in the data active means response below about 74% or above about 130%; inactive means in between;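 further: Galphao activated as the GDP aluminium fluoride complex binding bead-coupled RGS16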
RGS4-Gao confirm: confirmation of regulators of human RGS4-Galphao interaction; shares compounds with RGS16-Gao HTS; RGS4-Galphao binding, multiplexed bead flow cytometry; actives lie on both sides; binding response (% of control), % at 10 µM; hit rate 4% among 1,700; AID 1840; in the data active means binding response below about 74% or above about 130%; inactive means in between
RGS19-Gao conf: confirmation of regulators of human RGS19-Galphao interaction | shares compounds with RGS16-Gao HTS | response (percent of control binding), % at 10 µM | hit rate 5% among 1,700 | AID 1841 | bead-based flow cytometry RGS19-Galphao binding; actives lie on both sides; in the data active means response below about 50% or above about 160%; inactive means in between;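 further: 100% = no compound control and 0% = blank background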
* = called active by the depositor; ? = inconclusive; nt = not tested or not shown; [ ] = remark or other dose. Unless noted, how the calls were made is not given here.

SMILES	RGS8-Gao reg	Calb biofilm kill	RGS16-Gao HTS	RGS4-Gao reg	RGS7-Gao reg	Avidin counter	RGS8-Gao single	RGS7-Gao confirm	RGS16-Gao single	RGS4-Gao confirm	RGS19-Gao conf	others
CCOC(=O)N1CN(C(=O)OCC)CN(C(=O)OCC)C1	5.2*	-1	-22*	-38*	?	-1	89	74*	82	83	69
CCOC(=O)c1c(-c2ccccc2)oc2ccc(O)c(CN(C)C)c12	100	nt	100	96	98	nt	nt	nt	nt	nt	nt
C/C(=N/NC(=O)CCC(=O)Nc1cccc(Cl)c1)c1ccc(C)cc1	85	19	63	94	98	nt	nt	nt	nt	nt	nt
O=C(CSc1nnc2ccccn12)Nc1ccc2c(c1)OCCO2	100	12	99	100	97	nt	nt	nt	nt	nt	nt
CCCn1nnc(NC(=O)c2cc3ccccc3o2)n1	100	nt	102	100	101	nt	nt	nt	nt	nt	nt
O=C(Nc1ccc(S(=O)(=O)N2CCOCC2)cc1)c1ccc(Cl)cc1	98	22	99	98	?	nt	nt	nt	nt	nt	nt
Cc1ccc(-c2sc(C)nc2CC(=O)O)cc1	101	nt	104	100	96	nt	nt	nt	nt	nt	nt
CCCCN=C1CC(C)(C)CC(=O)/C1=C(/O)CCC	100	12	98	96	?	nt	nt	nt	nt	nt	nt
CCOc1ccc(N(CC(=O)Nc2ccccc2)S(C)(=O)=O)cc1	81	nt	-46*	80	85	-1	99	95	95	96	100	RGS-Gao=80*
CCOC(=O)N1CCN(C(=O)CCCn2c(=S)[nH]c3ccccc3c2=O)CC1	nt	nt	nt	nt	nt	0	102	98	107	103	102
COc1ccc([N+](=O)[O-])cc1NC(=O)Cc1ccc(C)cc1	68	13	-0.2*	84	79	1	102	100	99	102	86	RGS-Gao=84*
Cc1ccnc(NC(=O)CCC(=O)N(CC(=O)NC2CCCCC2)C2CCCC2)c1	99	4	97	96	?	nt	nt	nt	nt	nt	nt
Nc1nc(-c2c[nH]c3ccccc23)cs1	99	nt	100	99	102	nt	nt	nt	nt	nt	nt
COCC(=O)N/N=C(\C)CC(=O)NCc1ccco1	104	21	110	107	103	nt	nt	nt	nt	nt	nt
CCN(CC)S(=O)(=O)c1ccc(NC(=O)C(OC)c2ccccc2)cc1 (stereo not drawn)	nt	nt	nt	nt	nt	-1	100	93	99	99	97
COCCNCc1nc2sc(C)c(-c3ccccc3)c2c(=O)[nH]1	103	21	104	104	?	nt	nt	nt	nt	nt	nt
COc1ccccc1CCc1nnc(CCC(=O)NC(C)Cc2cccs2)o1 (stereo not drawn)	102	-2	102	100	101	nt	nt	nt	nt	nt	nt
Cn1cc(S(=O)(=O)CC(=O)Nc2ccc3c(c2)OCO3)c2ccccc21	98	7	115	367*[activator]	275*[activator]	-1	100	103	104	102	87
Cc1ccccc1OCC(=O)NNC(=O)CSc1nc(N)cc(N)n1	98	17	98	99	?	nt	nt	nt	nt	nt	nt
COc1ccccc1C(=O)NN1C(=O)/C(=C/c2cccn2C)SC1=S	nt	14	nt	nt	nt	-1	104	104	104	102	101
